Experimental data: ChEMBL document CHEMBL4513216, “Probing the Open Global Health Chemical Diversity Library for Multistage-Active Starting Points for Next-Generation Antimalarials” (ACS Infect Dis, 2020)

Experiment: Toxicity liver stage against HepG2, at 10uM
Type: cell-based
Set-up: test concentration 10 uM, cell line HepG2-A16-CD81EGFP
Conditions: human, HepG2-A16-CD81EGFP cells; read-out: INHIBITION
Procedure, shortened: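 Uninfected HepG2-A16-CD81EGFP cells, 3 × 10^3 per well, 1536-well, plated on prespotted compound at 10 μM final, parasite-free screening media added to match infected plates; puromycin 10 μM positive, DMSO 0.5% negative; run in parallel with 48 h PbLuc assay at 37 °C, 5% CO2; viability by CellTiter-Glo luminescence, normalized to controls.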

SMILES	cytotoxicity at 10 µM [%]
CCc1c(C)nc(SCc2ccccn2)[nH]c1=O	9.56
CC(C)(C)c1c[nH]c([C@@H]2COCCN2C2CCNCC2)n1	6.07
O=C1CO[C@H]2CN(Cc3ccc4c(c3)OCO4)C[C@H]2N1	0.801
COc1ccc(CN2CCCC2c2cccc(F)c2)c(OC)c1OC (stereo unspecified)	3.48
COc1ccc(Cl)cc1NCc1nc2[nH]c(C)c(C)c(=O)n2n1	0.308
COc1ccccc1CN1CC(OC)CN(C(=O)OCC(C)C)CC1=O (stereo unspecified)	-12
COC1CCN(C(=O)NCC(N)=O)CC(=O)N(C)c2ccccc21 (stereo unspecified)	4.79
Cc1nc2oc(C(=O)N3CCCC3)c(N)c2c2c1CCCC2	-6.95
CN1C(=O)CCc2cc(NC(=O)C3CCCC3)ccc21	-9.79
Cc1cc(CNC(=O)COc2ccccc2F)c(C)o1	-2.33
Cn1nc(CNC(=O)c2cccc(C(F)(F)F)c2)c2c1CCOC2	4.07
CN1C(=O)CCC12CCN(Cc1ccco1)CC2	1.61
CC1CC2(CCN(C(=O)c3csnn3)CC2)c2ccccc21 (stereo unspecified)	-137
c1ccc(NC[C@@H]2CCC[C@@H]3CN(Cc4csnn4)C[C@@H]32)nc1	-114
O=C(C1CC=CC1)N1CCc2ncnc(-c3ccncc3)c2CC1	2.31
COCC(C)NC(=O)c1cn(C(C)(C)C)c2ncccc12 (stereo unspecified)	2.69
COCCO[C@@H]1C[C@H]2CN(C(=O)c3cnccn3)CCN2C1	-8.58
CC(=O)Nc1ncc(S(=O)(=O)Nc2ccccc2F)s1	14.4
CN(C)CCCNC(=O)c1nnsc1-c1ccccc1	5.75
CCn1cc(NC(=O)C(C)n2ncc(Cl)c2C)c(C(=O)NC)n1 (stereo unspecified)	9.51
CCc1nnc(SCc2nonc2C)n1C1CC1	0.649
O=C1CC(c2ccc(F)cc2)c2snc(C(=O)O)c2N1 (stereo unspecified)	0.833
COc1ccc(C2=NOC(C#N)C2)cc1 (stereo unspecified)	-11.2

SMILES	cytotoxicity at 10 µM [%]
CC(C)C(=O)N1CCCC(Cc2cccnc2)C1 (stereo unspecified)	-1.55
O[C@@H]1C[C@H]2CN(CC3CCCCC3)[C@H](Cc3ccccc3)CN2C1	0.13
Cc1ocnc1C(=O)N(C)[C@@H]1CC[C@@H](Oc2ccccc2)[C@@H]1O	-0.658
Cc1nn(C)cc1S(=O)(=O)N[C@@H]1CC[C@@H](n2ccnc2C)[C@@H]1O	-3.43
CO[C@H]1CN(C(=O)c2cn3cc(C)ccc3n2)CC[C@@]12CCCO2	3.6
OCCc1cc(C2CCCN2c2ncccn2)n[nH]1 (stereo unspecified)	5.56
Cc1cccc(-c2nccnc2C2CCCN(C)C2)c1 (stereo unspecified)	0.83
NC(=O)CN1CCCC(Cc2ccc(N3CCOCC3)nn2)C1 (stereo unspecified)	8.21
CCCn1cc(CN2CCCC2c2cccc(-n3ccnc3)n2)cn1 (stereo unspecified)	-19.6
Cc1noc(C)c1-c1cncc(C2CCCN2Cc2nccs2)n1 (stereo unspecified)	-14.2
Cc1cc(N(C)C)nc(C2(C)CCCN2C(=O)c2ccccc2)n1 (stereo unspecified)	-27.4
CN(C)Cc1ccnc(C2CCCN2Cc2cccc(F)c2F)n1 (stereo unspecified)	2.22
Cc1cc2cc(C(=O)N3C[C@H](O)[C@]4(CCCO4)C3)ccc2o1	-10.9
c1cnc(N2CCCC(c3cncc(-n4ccnc4)n3)C2)nc1 (stereo unspecified)	-11.8
c1cnc(N2CCC(c3n[nH]c4ncccc34)C2)nc1 (stereo unspecified)	-4.47
CC1(C(=O)NCc2cccc(C(F)(F)F)c2)CCOCC1	7.63
Cc1ccc(-n2nc3n(c2=O)CCN(C(=O)c2ccc(Cl)cc2)C3)cc1	6.78
Cc1ccc(CNC(=O)CN(CCC(N)=O)c2ccc(F)cc2)cc1	-2.62
Cc1cc(NC(=O)NCCC(=O)N2CCCc3ccccc32)no1	-5.96
COc1ccc(CNC(=O)C(NC(=O)Cc2ccccc2)C(C)C)cn1 (stereo unspecified)	-0.943
NC(=O)COc1ccc(C2NC(=O)CN2Cc2ccc(Br)cc2)cc1 (stereo unspecified)	-7.38
CCc1ccc(CNC(=O)CCNc2ncccn2)s1	3.73
CN(C)C1Cc2ccccc2N(S(=O)(=O)c2ccc(C#N)cc2)C1 (stereo unspecified)	2.91

SMILES	cytotoxicity at 10 µM [%]
CC1CN(c2ncnc3cccc(F)c23)CCO1 (stereo unspecified)	16.1
CS(=O)(=O)NC1CCCN(Cc2ccc(OCc3ccccn3)cc2)C1 (stereo unspecified)	1.8
CS(=O)(=O)NC1CCCN(Cc2ccccn2)C1 (stereo unspecified)	4.74
COC(=O)CCNC(=O)c1cc(Br)c2c(c1)OCCO2	11
CCN(CC1CCCO1)C(=O)CSCC(=O)Nc1ccc(C)cc1 (stereo unspecified)	-1.69
Cc1cc2n(n1)CC(CNC1CCN(Cc3ccncc3)CC1)CN2 (stereo unspecified)	1.78
Cn1cc(-c2nc(CN3CCn4c(nnc4C4CC4)C3)cs2)cn1	-1.07
COCCOc1ccc(NC(=O)N2CCOC(C(N)=O)C2)cc1F (stereo unspecified)	-140
Cc1ccc(C(=O)NC2CCOc3ccccc32)cc1S(C)(=O)=O (stereo unspecified)	-3.83
COc1nc(C)ccc1CNC(=O)NC(C)(C)c1ncc(C)s1	14.7
CC(C)Cn1cc(NC(=O)NCC2CCN(c3ccccc3)C2)cn1 (stereo unspecified)	2.53
Cn1nc2c(cc1=O)CN(Cc1ccc(-n3cccn3)cc1)CC2	-141
CCN(Cc1cccc(NC(=O)COCCOC)c1)C(C)=O	-136
COc1ccccc1N1CCC(CNC(=O)N(C)Cc2ccco2)C1 (stereo unspecified)	-146
CCCc1nnnn1Cc1cn2c(C)cccc2n1	-8.51
N#Cc1ccc(N2CCN(c3cnccn3)CC2)cc1C(F)(F)F	38.6
Cn1cc(S(=O)(=O)NCCc2nnc3ccccn23)cn1	8.43
CN(Cc1cc(Cl)ccc1Cl)Cc1ncnn1C	-0.943
COc1cccc(CNCc2cccnc2-n2cccn2)c1OC	2.86
COc1cccc(NC(=O)NC2(c3noc(CN(C)C)n3)CCCC2)c1	2.6
CSc1ccc(OCCN2CCNC(=O)C2C)cc1 (stereo unspecified)	8.57
CNC(=O)NCC(CO)Cc1ccccc1OC(F)(F)F (stereo unspecified)	5.97
O=C(c1ccc(-c2nc[nH]n2)cc1)N1CC[C@H](CO)[C@@H](O)C1	0.466

SMILES	cytotoxicity at 10 µM [%]
O=C(CCc1cn[nH]c1)N1C[C@@H](CN2CCOCC2)C[C@H](CO)C1	3.13
COCCN(CC1CC1)c1nc(CCN)nc2ccccc12	9.22
CN(CCc1ccccn1)C(=O)CCC1CCCN(c2ncccn2)C1 (stereo unspecified)	1.64
Cc1ccsc1[C@@H]1CCN(C(=O)c2ccc(-c3cc[nH]n3)cc2)C[C@H]1O	4.28
CN(CCN1CCCCCC1)C(=O)c1cc(CN2CCCC(O)C2)on1 (stereo unspecified)	-0.641
CCCN(Cc1nccn1C)C(=O)C(CC)Nc1cccc(OC)c1 (stereo unspecified)	0.417
Cc1nc(N(C)CCCc2nccn2C)c2c(C)nn(C)c2n1	5.84
CCCn1cnnc1CN(C)C(=O)CCC(=O)Nc1cc(C)ccc1F	16.1
Cc1cc2cccc(NC(=O)N3CCC(N4CCSCC4)CC3)c2o1	-3.25
COCCCN1C(=O)CC[C@H]2CN(Cc3ccc4occc4c3)CC[C@H]21	8.98
O=C(N[C@H]1CN(C2CCOCC2)C[C@@H]1C1CC1)c1ccon1	5.21
COc1ccc(F)cc1CN1CCC(O)(CN2CCCCC2)C1 (stereo unspecified)	-12
Cc1cccnc1CC(C)N(C)C(=O)c1cccs1 (stereo unspecified)	-1.02
Cc1cccc(C)c1NC(=O)c1cccc(N(C)S(C)(=O)=O)c1C	3.03
CCCc1cc(=O)[nH]c(-c2ccccc2CN(C)CCn2cccn2)n1	-1.41
O=C(CCn1cncn1)N1CC[C@@H](c2ccc3ccccc3c2)[C@H](O)C1	-5.16
COc1cccc(N2CCN(C(=O)CCO)CC2=O)c1	3.75
Cc1nc(C)n(C2CCCN(C(=O)c3ccc(O)nc3)C2)n1 (stereo unspecified)	-1.95
CCn1ccnc1CN1CCCN(C(=O)c2ccsc2)CC1	-6.63
Cc1cc(C)n(CC2CN(Cc3cc(C)on3)CCO2)n1 (stereo unspecified)	-9.71
COC(=O)c1cccn1C1CCN(C(=O)c2cc(C)ccc2O)CC1	-3.22
CN(CC(=O)N1CCC(C(O)c2ccccc2)CC1)c1cnccn1 (stereo unspecified)	-2.9
CC(O)CN1CCN(C(=O)c2ccc(Br)o2)CC1 (stereo unspecified)	-8.6

SMILES	cytotoxicity at 10 µM [%]
CCCc1noc(CN2CCCC2c2ccsc2)n1 (stereo unspecified)	-18.8
COc1c(C2CCCN2C(=O)Cc2c(C)noc2C)c(C)nn1C (stereo unspecified)	-12.9
Fc1cccc(-c2nc(CN3CCn4c(nnc4C4CC4)C3)co2)c1	4.4
Cc1ccc(NC2CCN(C(=O)c3cccc4ncccc34)CC2)nn1	7.51
O=C(Cc1ccc(-n2cccn2)cc1)N1CCN2CCCCC2C1 (stereo unspecified)	4.31
CCc1noc(C(C)N2CCNCC2)n1 (stereo unspecified)	-3.46
CC(NC(=O)c1cc(Br)c2c(c1)OCCO2)C(N)=O (stereo unspecified)	-1.06
COc1c(C2CCCN2C(=O)c2cncnc2C)c(C)nn1C (stereo unspecified)	-6.19
Cc1cnn(C2CCCN(C(=O)CCCOc3cccc(F)c3)C2)c1 (stereo unspecified)	6.71
CC(OCC(F)(F)F)C(=O)Nc1ccc(-n2cncn2)nc1 (stereo unspecified)	3.44
CN(C)S(=O)(=O)c1ccc(-c2nc(C#N)c(NC(C)(C)C)o2)o1	-12.3
c1cc2nccc(CC3CCCN(C4CCOCC4)CC3)c2cn1 (stereo unspecified)	-8.24
O=C1CC2(CNCCN(C(=O)Nc3ccccc3)C2)CN1 (stereo unspecified)	2.23
CC(=O)N1CCN(Cc2ccsc2)CC2(CC(=O)N(C)C2)C1 (stereo unspecified)	-1.27
Cc1ncsc1CN1C[C@@H](OCc2ccncc2)[C@H]2OCCC[C@H]21	-148
c1cc(CNCc2ccc(Cn3cncn3)cc2)c2c(c1)OCCO2	0.585
O=C(C1CCCC1)N1C[C@@H]2CCN(c3cnccn3)C[C@@H]2C1	3.44
N#CC1Sc2nnc(-c3ccccc3Br)n2N=C1N (stereo unspecified)	-4.81
COCCN1C(=O)[C@@H]2CC[C@H]1CN(Cc1nnc(C3CC3)o1)C2	11.6
